From ChEMBL document CHEMBL4138099, “Design, synthesis and biological evaluation of uncharged catechol derivatives as selective inhibitors of PTP1B” (Eur J Med Chem, 2017)
Active and inactive are the calls of the source. No cut-off for these calls is given here.

Legend:
[1] = target: T1, Tyrosine-protein phosphatase non-receptor type 1 (Homo sapiens, UniProt P18031); experiment: Inhibition of recombinant GST-tagged PTP1B catalytic domain (1 to 321 residues) (unknown origin) expressed in Escherichia coli BL21(DE3) using pNPP as substrate after 30 mins by spectrophotometer
T1 sequence (P18031 whole entry): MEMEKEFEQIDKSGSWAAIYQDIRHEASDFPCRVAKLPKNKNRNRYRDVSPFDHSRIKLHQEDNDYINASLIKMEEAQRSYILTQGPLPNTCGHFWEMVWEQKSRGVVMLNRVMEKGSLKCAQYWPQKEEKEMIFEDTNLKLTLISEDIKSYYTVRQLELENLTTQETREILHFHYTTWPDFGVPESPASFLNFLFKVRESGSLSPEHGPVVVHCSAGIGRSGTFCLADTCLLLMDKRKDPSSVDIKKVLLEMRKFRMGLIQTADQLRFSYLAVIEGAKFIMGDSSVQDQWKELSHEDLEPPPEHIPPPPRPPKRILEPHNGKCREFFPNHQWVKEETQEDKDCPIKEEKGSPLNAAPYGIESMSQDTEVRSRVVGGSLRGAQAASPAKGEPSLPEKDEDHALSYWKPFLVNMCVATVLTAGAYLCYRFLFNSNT
Summary of the method: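 Assay at 37 °C, pH 7.5, in 10 mM Tris-HCl, 25 mM NaCl, 1 mM EDTA and 2 mM DTT, with 4 mM pNPP and 60 nM PTP1B. Inhibitor was added from DMSO at final 100 to 0.01 µM, and the reaction was started with enzyme. After 30 min it was stopped with 1 N NaOH and read at 405 nm. IC50 came from a sigmoidal fit of relative activity versus concentration.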

[2] = target: T2, Tyrosine-protein phosphatase non-receptor type 2 (Homo sapiens, UniProt P17706); experiment: Inhibition of TCPTP (unknown origin) using pNPP as substrate after 30 mins by spectrophotometer
T2 sequence (P17706 whole entry): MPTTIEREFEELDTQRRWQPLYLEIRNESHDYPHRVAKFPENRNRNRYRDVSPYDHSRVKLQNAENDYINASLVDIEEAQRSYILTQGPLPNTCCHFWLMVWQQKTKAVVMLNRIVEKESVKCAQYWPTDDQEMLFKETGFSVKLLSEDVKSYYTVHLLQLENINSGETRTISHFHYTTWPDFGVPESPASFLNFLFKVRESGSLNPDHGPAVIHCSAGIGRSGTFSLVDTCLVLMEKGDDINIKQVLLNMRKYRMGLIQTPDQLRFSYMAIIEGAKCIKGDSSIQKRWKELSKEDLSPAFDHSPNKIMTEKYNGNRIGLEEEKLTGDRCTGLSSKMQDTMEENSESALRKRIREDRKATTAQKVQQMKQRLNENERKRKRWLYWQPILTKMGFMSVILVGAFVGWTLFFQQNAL

Homo sapiens = species: Homo sapiens; experiment: Selectivity ratio of IC50 for TCPTP (unknown origin) to IC50 for recombinant GST-tagged PTP1B catalytic domain (1 to 321 residues) (unknown origin)
[3] = target: T3, Tyrosine-protein phosphatase non-receptor type 1 (Homo sapiens) (UniProt P18031); experiment: Competitive inhibition of recombinant GST-tagged PTP1B catalytic domain (1 to 321 residues) (unknown origin) expressed in Escherichia coli BL21(DE3) at 1 to 8 uM using varying levels of pNPP as substrate after 30 mins by spectrophotometric method
T3 sequence (whole entry): T1 sequence (P18031 whole entry)
Summary of the method: (§1)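 PTP1B-catalysed pNPP hydrolysis read by absorbance of p-nitrophenol at 405 nm, run with pNPP at 0.5, 1.0, 2.0, 4.0 and 8.0 mM, with and without inhibitor. Inhibition mode was assigned from double-reciprocal (1/v) plots.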

[4] = target: T4, Tyrosine-protein phosphatase non-receptor type 1 (Mus musculus) (UniProt P35821); experiment: Inhibition of PTP1B in mouse C2C12 cells assessed as increase in insulin stimulated IRbeta phosphorylation at 2 uM preincubated for 1 hr followed by 100 nM insulin addition measured after 30 mins by immunoblot method; assay type: cell-based
T4 sequence (whole entry): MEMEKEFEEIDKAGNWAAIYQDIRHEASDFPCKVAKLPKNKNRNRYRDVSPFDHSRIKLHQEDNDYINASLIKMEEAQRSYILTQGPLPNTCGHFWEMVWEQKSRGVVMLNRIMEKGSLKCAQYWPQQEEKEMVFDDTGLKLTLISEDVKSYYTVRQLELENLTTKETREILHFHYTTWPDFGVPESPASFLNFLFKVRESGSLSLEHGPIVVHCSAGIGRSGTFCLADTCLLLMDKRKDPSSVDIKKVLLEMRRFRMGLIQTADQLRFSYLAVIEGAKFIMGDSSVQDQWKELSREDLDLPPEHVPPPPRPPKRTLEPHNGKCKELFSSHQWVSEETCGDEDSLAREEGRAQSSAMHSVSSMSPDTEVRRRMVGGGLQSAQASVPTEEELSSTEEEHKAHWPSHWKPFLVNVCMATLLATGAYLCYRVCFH
Summary of the method: (§2)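 C2C12 myoblasts were grown in DMEM with 10% fetal calf serum and differentiated to myotubes in 10% horse serum. Myotubes were serum-starved 24 h, then given inhibitor at 0.5–4 µM in serum-free DMEM and stimulated with 100 nM insulin for 30 min at 37 °C. RIPA lysates (10 µg protein) were immunoblotted for phospho-proteins, detected by ECL and quantified by densitometry.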

[5] = target: T4, Tyrosine-protein phosphatase non-receptor type 1 (Mus musculus); experiment: Inhibition of PTP1B in mouse C2C12 cells assessed as increase in insulin stimulated IRS-1 phosphorylation at 2 uM preincubated for 1 hr followed by 100 nM insulin addition measured after 30 mins by immunoblot method; assay type: cell-based; summary of the method: as §2
[6] = target: T4, Tyrosine-protein phosphatase non-receptor type 1 (Mus musculus); experiment: Inhibition of PTP1B in mouse C2C12 cells assessed as increase in insulin stimulated AKT phosphorylation at 2 uM preincubated for 1 hr followed by 100 nM insulin addition measured after 30 mins by immunoblot method; assay type: cell-based; summary of the method: as §2
[7] = target: T3, Tyrosine-protein phosphatase non-receptor type 1 (Homo sapiens); experiment: Competitive inhibition of recombinant GST-tagged PTP1B catalytic domain (1 to 321 residues) (unknown origin) expressed in Escherichia coli BL21(DE3) at 1 to 4 uM using varying levels of pNPP as substrate after 30 mins by spectrophotometric method; summary of the method: as §1
[8] = target: T3, Tyrosine-protein phosphatase non-receptor type 1 (Homo sapiens); experiment: Inhibition of recombinant GST-tagged PTP1B catalytic domain (1 to 321 residues) (unknown origin) expressed in Escherichia coli BL21(DE3) at 1 mM using pNPP as substrate after 30 mins by spectrophotometric method relative to control
Summary of the method: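 PTP1B (60 nM) reacted with 4 mM pNPP at 37 °C and pH 7.5 in 10 mM Tris-HCl, 25 mM NaCl, 1 mM EDTA, 2 mM DTT. The compound was added from DMSO at 1% v/v. The reaction was started with enzyme and stopped with 1 N NaOH after 30 min. p-Nitrophenol was read at 405 nm, and activity was taken relative to control.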

SMILES | IC50 [1] [µM] | further results
O=C(CSc1nnc(-c2ccc(O)c(O)c2)o1)Oc1ccc(C(F)(F)F)cc1 | 21.4 | 
COc1ccc(OC(=O)CSc2nnc(-c3ccc(O)c(O)c3)o2)cc1 | 6.02 | IC50 [2]: > 100 µM; Ratio IC50 (Homo sapiens): > 16.6
Cc1ccc(OC(=O)CSc2nnc(-c3ccc(O)c(O)c3)o2)cc1 | 4.74 | 
Cc1ccc(Oc2ccc(-c3cnc(-c4ccc(O)c(O)c4)o3)cc2)cc1 | 0.807 | inhibition [3]: Active
CCC(C)(C)c1ccc(Oc2ccc(-c3cnc(-c4ccc(O)c(O)c4)o3)cc2)cc1 | 3.6 | 
O=C(CSc1nnc(-c2ccc(O)c(O)c2)o1)Oc1ccc(Br)cc1 | 115 | 
Cc1ccc(Oc2ccc(C(=O)CSc3nnc(-c4ccc(O)c(O)c4)o3)cc2)cc1 | 3.89 | IC50 [2]: 8.73 µM; Ratio IC50 (Homo sapiens): 2.24
CCOc1ccc(OC(=O)CSc2nnc(-c3ccc(O)c(O)c3)o2)cc1 | 7.94 | 
CCOc1ccc(Oc2ccc(-c3cnc(-c4ccc(O)c(O)c4)o3)cc2)cc1 | 20.8 | 
O=C(CSc1nnc(-c2ccc(O)c(O)c2)o1)Oc1ccc(OCc2ccccc2)cc1 | 7.79 | 
Oc1ccc(-c2ncc(-c3ccc(Oc4ccccc4)cc3)o2)cc1O | 2.63 | 
CC(C)(C)c1ccc(Oc2ccc(OC(=O)CSc3nnc(-c4ccc(O)c(O)c4)o3)cc2)cc1 | 10.5 | 
COC(=O)CSc1nnc(-c2ccc(O)c(O)c2)o1 | 35.6 | 
Oc1ccc(-c2nnc(SCc3ccccc3)o2)cc1O | 31.6 | 
COCCc1ccc(Oc2ccc(-c3cnc(-c4ccc(O)c(O)c4)o3)cc2)cc1 | 19.1 | 
CC(C)c1ccc(Oc2ccc(OC(=O)CSc3nnc(-c4ccc(O)c(O)c4)o3)cc2)cc1 | 11 | 
CC(C)(C)c1ccc(Oc2ccc(-c3cnc(-c4ccc(O)c(O)c4)o3)cc2)cc1 | 0.487 | IC50 [2]: 13.3 µM; Ratio IC50 (Homo sapiens): 27.3; inhibition [4]: Active; inhibition [5]: Active; inhibition [6]: Active; inhibition [7]: Active
O=C(CSc1nnc(-c2ccc(O)c(O)c2)o1)c1ccccc1 | 15.5 | 
CC(C)c1ccc(Oc2ccc(-c3cnc(-c4ccc(O)c(O)c4)o3)cc2)cc1 | 7.44 | 
COc1ccc(Oc2ccc(-c3cnc(-c4ccc(O)c(O)c4)o3)cc2)cc1 | 6.92 | 
O=C(CSc1nnc(-c2ccc(O)c(O)c2)o1)Oc1ccccc1 | 8.09 | 
COCCc1ccc(Oc2ccc(OC(=O)CSc3nnc(-c4ccc(O)c(O)c4)o3)cc2)cc1 | 22.8 | 
CCOc1ccc(Oc2ccc(OC(=O)CSc3nnc(-c4ccc(O)c(O)c4)o3)cc2)cc1 | 17 | 
O=Cc1ccc(O)c(O)c1 |  | inhibition [8]: 29%
O=C(CSc1nnc(-c2ccc(O)c(O)c2)o1)Oc1ccc(Oc2ccccc2)cc1 | 9.33 | 
O=C(CSc1nnc(-c2ccc(O)c(O)c2)o1)Oc1ccc(Oc2ccc(OCc3ccccc3)cc2)cc1 | 21.4 | 
Oc1ccc(-c2ncc(-c3ccc(Oc4ccc(-c5ccccc5)cc4)cc3)o2)cc1O | 6.25 | IC50 [2]: 5.01 µM; Ratio IC50 (Homo sapiens): 0.8
